Bioassay records: PubChem BioAssay, several laboratories
Rad51 HR inh = blocks human Rad51 in homologous recombination. Q06609. hRad51 DNA strand exchange, fluorescence dequenching. inhibition, % at 10 µM. actives 0.085% (n = 200,000);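 active means inhibition above 40% at the single screening dose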;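 further: 0% = DMSO control wells and 100% = blanks with heterologous ssDNA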
Target sequence (Q06609 whole entry, looked up): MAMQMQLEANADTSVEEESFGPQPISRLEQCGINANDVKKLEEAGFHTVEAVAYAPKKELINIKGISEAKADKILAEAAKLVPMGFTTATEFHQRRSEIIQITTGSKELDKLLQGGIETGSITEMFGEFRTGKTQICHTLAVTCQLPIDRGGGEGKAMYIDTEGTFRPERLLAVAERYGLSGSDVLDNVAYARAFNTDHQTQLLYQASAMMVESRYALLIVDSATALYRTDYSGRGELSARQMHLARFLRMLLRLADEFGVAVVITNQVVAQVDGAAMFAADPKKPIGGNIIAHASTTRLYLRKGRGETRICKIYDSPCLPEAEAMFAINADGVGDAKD
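Material: hRad51 filaments on single-stranded DNA; Reagent: Donor/quencher-labelled 47-bp dsDNA substrate; Compound: 10 µM final, single point; Schedule: 37 °C 15-min filament assembly, 30-min compound preincubation, 15-min exchange; Technique: FRET fluorescence, excitation 485 nm, emission 520 nm; Benchmarks: control wells and blank wells on each plate.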
WT yeast gro inh = growth inhibition of WT yeast, mitochondrial fusion screen; mitochondrial fusion phenotypic screen, WT strain; inhibition, % at 10 µM; actives 2.1% (n = 190,000); AID 1362; in the data active means inhibition above about 58%; tested in S. cerevisiae
Calpain2 inh = calpain II (pig) inhibition; purified calpain II, fluorogenic peptide substrate, 30 min; inhibition, % at 16 µM; actives 0.37% (n = 220,000);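 active means inhibition above about 50%, limit read from the data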
PMI act satM6P = increases human PMI activity with near-saturating mannose 6-phosphate; P34949; coupled PMI enzyme assay, resazurin fluorescence, 20 min; hits give high values; 1 = untreated enzyme, 0 = substrate-free blank; activation factor at 20 µM; actives 0.34% (n = 190,000);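 active means activation factor of 2 or more at 20 µM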
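Test system: human phosphomannose isomerase with PGI, G6PDH, diaphorase coupling enzymes; amount: 15 ng/mL PMI; incubation: enzyme reaction with compound 20 min at room temperature; technique: resorufin fluorescence (Ex 544/Em 590 nm) from resazurin via diaphorase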
PMI activator = phosphomannose isomerase (human) activation; P34949; purified human PMI, coupled resazurin fluorescence, 20 min; hits give high values; 1 = vehicle control, 0 substrate-free wells; activation factor at 20 µM; actives 0.005% (n = 190,000); AID 1214;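 active means activation factor of 2 or more at 20 µM, relative to plate controls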
Lmaj promast = inhibitors of Leishmania major promastigote growth. inhibition, % at 10 µM. actives 9% (n = 200,000). Leishmania major promastigotes, resazurin fluorescence viability; in the data active means inhibition above about 50%;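 further: promastigotes grown with compound for 44 hours at 28 °C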
An asterisk follows results filed as active. An excerpt weighted towards active compounds, which were near 9.8% of everything screened.

What do the screens show for `CCN(CC)S(=O)(=O)c1cc(C)ccc1NC(=S)Nc1cccnc1`?
Rad51 HR inh: 2.7; WT yeast gro inh: -3.2; Calpain2 inh: -6.0; PMI act satM6P: 0.9; PMI activator: 0.9; Lmaj promast: -1.6

What do the screens show for `Nc1cc(C(F)(F)F)ccc1-n1cccc1`?
Rad51 HR inh: 11.4; WT yeast gro inh: -12.0; Calpain2 inh: 25.8; PMI act satM6P: 1.1; PMI activator: 1; Lmaj promast: -0.8

What do the screens show for `Cc1ccc(NC(=O)CC2S/C(=N/N=C/c3c[nH]c4ccccc34)NC2=O)cc1` (stereo not drawn)?
WT yeast gro inh: -2.8; Calpain2 inh: -2.0; PMI act satM6P: 1; PMI activator: 0.9; Lmaj promast: 4.9

How did CN(c1ccc(OCc2nnc(-c3ccccc3)o2)cc1)S(=O)(=O)c1ccccc1 do in these assays?
Rad51 HR inh: -5.2; WT yeast gro inh: -0.5; Calpain2 inh: 29.0; PMI act satM6P: 1; PMI activator: 0.9; Lmaj promast: 54.3*

Results for C=CCOc1ccccc1CN1CCC(CO)(CCOc2ccccc2)CC1 ?
Rad51 HR inh: 15.6; WT yeast gro inh: 15.8; Calpain2 inh: 9.5; PMI act satM6P: 0.9; PMI activator: 0.9; Lmaj promast: 22.5

Results for CCc1nc(NCc2ccc3c(c2)OCO3)c2oc3ccccc3c2n1 ?
Rad51 HR inh: -6.0; WT yeast gro inh: 1.6; Calpain2 inh: 15.8; PMI act satM6P: 0.9; PMI activator: 1; Lmaj promast: 72.1*

How did CC(C)CNC(=O)COC(=O)c1n[nH]c2ccccc12 do in these assays?
Rad51 HR inh: 16.6; WT yeast gro inh: -10.9; Calpain2 inh: -36.4; PMI act satM6P: 1.1; PMI activator: 1.1; Lmaj promast: -7.0

How did Cc1ccc(-c2nc3cccnc3s2)cc1NS(=O)(=O)c1ccc2c(c1)OCCO2 do in these assays?
Rad51 HR inh: -4.0; WT yeast gro inh: 49.4; Calpain2 inh: -42.8; PMI act satM6P: 0.9; PMI activator: 0.9; Lmaj promast: 29.9

What do the screens show for `CC(Oc1ccc2oc3ccccc3c2c1)C(=O)NC12CC3CC(CC(C3)C1)C2` (stereo not drawn)?
Rad51 HR inh: -5.7; WT yeast gro inh: 66.6*; Calpain2 inh: 19.5; PMI act satM6P: 1.1; PMI activator: 0.9; Lmaj promast: 11.2

How did CN(C)S(=O)(=O)c1cccc(N=C2SCCN2Cc2ccccc2)c1 do in these assays?
Rad51 HR inh: 20.0; Calpain2 inh: 25.1

How did O=[N+]([O-])c1ccc(/C=N/Nc2ccc3ccccc3c2)o1 do in these assays?
Rad51 HR inh: -87.7; WT yeast gro inh: 18.3; Calpain2 inh: -10.9; PMI act satM6P: 1.2; PMI activator: 1.4; Lmaj promast: -4.9

What do the screens show for `Cc1cc(N)n2ncc(-c3ccc(Cl)cc3)c2n1`?
Rad51 HR inh: 5.6; WT yeast gro inh: 21.8; Calpain2 inh: -39.6; PMI act satM6P: 1; PMI activator: 0.9; Lmaj promast: 55.2*

Results for O=C(c1cnn2c(C(F)(F)F)cc(-c3ccc4c(c3)OCO4)nc12)N1CCCCC1 ?
Rad51 HR inh: 6.0; WT yeast gro inh: 0.1; Calpain2 inh: 6.5; PMI act satM6P: 1; PMI activator: 1; Lmaj promast: 99.1*

Results for COc1cc(/C=C2/CCC/C(=C\c3cc(O)c(OC)c(Cl)c3)C2=O)cc(Cl)c1O ?
Rad51 HR inh: -17.4; Calpain2 inh: -57.6; PMI act satM6P: 0.6; PMI activator: 0.9; Lmaj promast: 91.3*

What do the screens show for `Cc1ccc(CNCc2cccnc2)cc1`?
Rad51 HR inh: -3.6; WT yeast gro inh: -20.0; Calpain2 inh: 1.2; PMI act satM6P: 1; PMI activator: 1; Lmaj promast: 92.7*

Results for Cc1cccc(N)c1-c1c(C)cccc1N ?
Rad51 HR inh: -5.2; WT yeast gro inh: -2.7; Calpain2 inh: 32.8; PMI act satM6P: 0.9; PMI activator: 1; Lmaj promast: 0.9

What do the screens show for `COc1ccc(NC(=S)NC(C)Cc2cccs2)cc1` (stereo not drawn)?
Rad51 HR inh: 7.4; WT yeast gro inh: -6.1; Calpain2 inh: -9.1; PMI act satM6P: 1; PMI activator: 1; Lmaj promast: 2.0

Results for CCn1c2ccccc2c2cc(NC(=O)COC(=O)c3cccc(S(=O)(=O)NC)c3)ccc21 ?
Rad51 HR inh: 9.4; WT yeast gro inh: -22.6; Calpain2 inh: 26.2; PMI act satM6P: 0.9; PMI activator: 0.8; Lmaj promast: 65.6*

Results for Cc1c(Cl)cccc1NC(=S)N=Nc1c(O)n(CN2CCOCC2)c2ccccc12 ?
WT yeast gro inh: 62.4; Calpain2 inh: 21.9; PMI act satM6P: 1.1; PMI activator: 1; Lmaj promast: 98.1*

Results for CN(C)C(=O)c1cn(-c2ccccc2)nc1-c1cccs1 ?
Rad51 HR inh: -7.2; WT yeast gro inh: 5.5; Calpain2 inh: -19.5; PMI act satM6P: 1.1; PMI activator: 1; Lmaj promast: 54.0*

What do the screens show for `COc1ccccc1NS(=O)(=O)c1ccc(N2CCOCC2)c(NC(=O)c2ccco2)c1`?
Rad51 HR inh: -2.8; WT yeast gro inh: 17.5; Calpain2 inh: 12.3; PMI act satM6P: 0.9; PMI activator: 0.9; Lmaj promast: 69.1*

How did Cc1cccc(N2CCN(C(=S)Nc3ccc4nc(N5CCN(C)CC5)cc(C)c4c3)CC2)c1C do in these assays?
Rad51 HR inh: 24.8; WT yeast gro inh: 26.5; Calpain2 inh: -105.6; PMI act satM6P: 0.8; PMI activator: 0.9; Lmaj promast: 100.5*

Results for NC(=O)C1=C[C@H](C2CCCCC2)C[C@H](OCc2ccc(CO)cc2)O1 ?
Rad51 HR inh: -2.5; WT yeast gro inh: -0.1; Calpain2 inh: -2.9; PMI act satM6P: 0.7; PMI activator: 0.9; Lmaj promast: -4.5

How did COC(=O)CN1C(=S)N(c2ccc(Cl)cc2)C(=O)C1CC(=O)Nc1ccc(Cl)cc1 (stereo not drawn) do in these assays?
WT yeast gro inh: 20.6; Calpain2 inh: 32.5; PMI act satM6P: 1.1; PMI activator: 1.1; Lmaj promast: -1.9

Results for CCN(CC)C(=S)NC(=O)c1cc(OC)c(OC)c(OC)c1 ?
Rad51 HR inh: 11.4; WT yeast gro inh: 10.1; Calpain2 inh: -2.6; PMI act satM6P: 1; PMI activator: 1; Lmaj promast: -3.8

Results for COc1ccc(NC(=O)C2CC(=O)n3cnnc3S2)cc1 (stereo not drawn) ?
Rad51 HR inh: -1.4; WT yeast gro inh: 5.4; Calpain2 inh: -26.6; PMI act satM6P: 0.7; PMI activator: 0.5; Lmaj promast: 97.7*

What do the screens show for `O=C(c1nn2c(C(F)(F)F)cc(-c3ccco3)nc2c1Br)N1CCCc2ccccc21`?
Rad51 HR inh: 2.3; WT yeast gro inh: -8.9; Calpain2 inh: -86.4; PMI act satM6P: 0.9; PMI activator: 0.8; Lmaj promast: 9.3

Results for Cc1cc(=O)oc(C)c1C(=O)NCc1cccnc1 ?
WT yeast gro inh: -6.4; Calpain2 inh: 13.5; PMI act satM6P: 1; PMI activator: 1; Lmaj promast: -4.4

Results for CCSc1nc2cc(OC)c(OC)cc2c(=O)n1CCc1ccccc1 ?
Rad51 HR inh: -2.3; WT yeast gro inh: -7.4; Calpain2 inh: -41.0; PMI act satM6P: 1.1; PMI activator: 1.1; Lmaj promast: 17.4
